Reference: ChEMBL document CHEMBL4834402, “Discovery of TAK-981, a First-in-Class Inhibitor of SUMO-Activating Enzyme for the Treatment of Cancer” (J Med Chem, 2021)

What was measured:
[1] = Inhibition of recombinant UAE (unknown origin) in presence of ATP at Km concentration by HTRF assay; design: species or system Homo sapiens
[2] = target: T1, SUMO-activating enzyme (Homo sapiens, UniProt Q9UBT2); assay: Inhibition of SAE in human HCT116 cells assessed as reduction in redistribution of SUMO2/3 proteins from nucleus to cytosol incubated for 4 hrs by immunofluorescence assay; assay type: cell-based, HCT-116
Outline: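 HCT-116 cells exposed to compound across a concentration range for 4 h, then stained with anti-SUMO2/3 monoclonal antibody. Automated imaging scored the nuclear (inner) to cytoplasmic (outer) SUMO2/3 ratio. IC50 taken from the dose response.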

[3] = target: T1, SUMO-activating enzyme; assay: Inhibition of recombinant SAE (unknown origin) assessed as reduction in transfer of SUMO1 to UBC9 using SUMO1 as a substrate in presence of ATP at Km concentration by HTRF assay; assay type: protein-complex assay
Outline: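 HTRF transthiolation assay measuring transfer of SUMO1 to UBC9, the E2 for SAE.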

[4] = target: T2, NEDD8 activating enzyme (Homo sapiens, UniProt Q8TBC4); assay: Inhibition of recombinant NAE (unknown origin) in presence of ATP at Km concentration by HTRF assay; assay type: protein-complex assay
T2 sequence (Q8TBC4 whole entry): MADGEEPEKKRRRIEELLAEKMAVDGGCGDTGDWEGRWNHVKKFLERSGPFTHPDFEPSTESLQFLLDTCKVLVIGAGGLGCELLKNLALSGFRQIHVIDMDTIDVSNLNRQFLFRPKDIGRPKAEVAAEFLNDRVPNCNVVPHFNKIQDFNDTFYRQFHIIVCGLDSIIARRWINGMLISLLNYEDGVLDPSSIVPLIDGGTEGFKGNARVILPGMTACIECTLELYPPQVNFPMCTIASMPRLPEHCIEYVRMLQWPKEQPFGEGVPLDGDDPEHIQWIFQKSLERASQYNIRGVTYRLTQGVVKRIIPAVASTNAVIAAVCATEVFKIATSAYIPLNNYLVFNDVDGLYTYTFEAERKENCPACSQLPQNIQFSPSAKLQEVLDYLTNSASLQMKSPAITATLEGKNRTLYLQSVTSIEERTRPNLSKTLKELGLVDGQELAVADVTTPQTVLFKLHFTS
T2 sequence (Q13564 whole entry): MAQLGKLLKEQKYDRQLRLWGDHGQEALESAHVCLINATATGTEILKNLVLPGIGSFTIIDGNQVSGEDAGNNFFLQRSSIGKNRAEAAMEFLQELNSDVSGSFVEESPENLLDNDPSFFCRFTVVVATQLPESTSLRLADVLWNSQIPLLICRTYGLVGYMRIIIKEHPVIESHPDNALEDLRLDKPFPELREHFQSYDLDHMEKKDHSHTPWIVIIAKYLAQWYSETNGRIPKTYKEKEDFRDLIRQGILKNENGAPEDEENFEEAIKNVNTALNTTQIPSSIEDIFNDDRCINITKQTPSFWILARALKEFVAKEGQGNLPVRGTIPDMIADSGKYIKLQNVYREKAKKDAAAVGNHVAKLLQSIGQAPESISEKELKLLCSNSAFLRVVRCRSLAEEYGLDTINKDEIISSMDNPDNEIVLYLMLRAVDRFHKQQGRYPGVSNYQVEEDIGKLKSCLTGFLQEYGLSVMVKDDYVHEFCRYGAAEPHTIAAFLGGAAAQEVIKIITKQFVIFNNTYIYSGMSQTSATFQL

T1 sequence (Q9UBE0 whole entry): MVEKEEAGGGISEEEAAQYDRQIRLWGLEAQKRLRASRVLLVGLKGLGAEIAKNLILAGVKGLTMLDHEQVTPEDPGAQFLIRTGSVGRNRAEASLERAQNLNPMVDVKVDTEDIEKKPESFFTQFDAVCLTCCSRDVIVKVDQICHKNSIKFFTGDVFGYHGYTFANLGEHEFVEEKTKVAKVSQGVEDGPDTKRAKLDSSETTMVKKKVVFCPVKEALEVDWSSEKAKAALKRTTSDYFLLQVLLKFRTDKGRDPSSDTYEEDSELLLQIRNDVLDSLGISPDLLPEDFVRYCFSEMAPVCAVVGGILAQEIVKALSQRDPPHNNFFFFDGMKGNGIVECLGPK
T1 sequence (Q9UBT2 whole entry): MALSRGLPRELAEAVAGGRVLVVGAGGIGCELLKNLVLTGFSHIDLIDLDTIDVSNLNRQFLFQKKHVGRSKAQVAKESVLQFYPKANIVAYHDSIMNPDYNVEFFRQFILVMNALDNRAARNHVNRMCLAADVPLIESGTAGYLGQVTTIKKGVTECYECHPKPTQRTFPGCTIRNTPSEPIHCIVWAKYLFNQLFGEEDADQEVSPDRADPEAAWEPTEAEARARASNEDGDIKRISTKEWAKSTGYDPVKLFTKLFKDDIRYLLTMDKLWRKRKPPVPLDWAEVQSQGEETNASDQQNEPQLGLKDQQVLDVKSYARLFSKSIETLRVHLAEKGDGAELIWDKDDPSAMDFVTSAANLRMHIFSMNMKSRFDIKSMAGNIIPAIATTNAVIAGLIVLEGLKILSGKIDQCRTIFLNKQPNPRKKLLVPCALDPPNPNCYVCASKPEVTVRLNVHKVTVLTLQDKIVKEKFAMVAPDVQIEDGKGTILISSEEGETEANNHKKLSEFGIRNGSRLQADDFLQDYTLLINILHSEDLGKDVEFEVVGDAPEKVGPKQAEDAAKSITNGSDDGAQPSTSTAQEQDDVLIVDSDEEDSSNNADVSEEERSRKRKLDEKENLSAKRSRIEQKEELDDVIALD

## NS(=O)(=O)OC[C@H]1C[C@@H](Nc2ncncc2C(=O)c2csc(Cc3cccc(Br)c3)c2)C[C@@H]1O
[1]
  IC50: > 1000 nM
[2]
  IC50: 4930 nM
[3]
  IC50: 18 nM
[4]
  IC50: 523 nM

## NS(=O)(=O)OC[C@H]1C[C@@H](Nc2ncncc2C(=O)c2ccn(Cc3ccc(Cl)s3)n2)C[C@@H]1O
[1]
  IC50: > 1000 nM
[2]
  IC50: 228 nM
[3]
  IC50: 2 nM
[4]
  IC50: 353 nM

## NC(c1cccc(Cl)c1)c1csc(C(=O)c2cncnc2N[C@@H]2C[C@H](COS(N)(=O)=O)[C@@H](O)C2)c1 (stereo in doubt; 32)
[1]
  IC50: > 1000 nM
[2]
  IC50: 1030 nM
[3]
  IC50: 1.5 nM
[4]
  IC50: 328 nM

## NS(=O)(=O)OC[C@H]1C[C@@H](Nc2ncncc2C(=O)c2ccn(Cc3ccccc3)n2)[C@@H](O)[C@@H]1O
[1]
  IC50: > 1000 nM
[2]
  IC50: 1530 nM
[3]
  IC50: 27 nM
[4]
  IC50: 748 nM

## NS(=O)(=O)OC[C@H]1C[C@@H](Nc2ncncc2C(=O)c2cc(Cc3cccc(Br)c3)cs2)C[C@@H]1O
[1]
  IC50: > 1000 nM
[4]
  IC50: 91 nM

## CNC(c1cccc(Cl)c1)c1csc(C(=O)c2cncnc2N[C@@H]2C[C@H](COS(N)(=O)=O)[C@@H](O)C2)c1 (some centres undefined)
[1]
  IC50: > 1000 nM
[2]
  IC50: 436 nM
[3]
  IC50: 3.7 nM
[4]
  IC50: 956 nM

## NS(=O)(=O)OC[C@@H]1C[C@@H](Nc2ncncc2C(=O)c2ccn(Cc3ccccc3)n2)C[C@@H]1O
[1]
  IC50: > 1000 nM
[2]
  IC50: > 1000 nM
[3]
  IC50: 22 nM
[4]
  IC50: 806 nM

## NS(=O)(=O)OC[C@H]1C[C@@H](Nc2ncncc2C(=O)c2ccn(Cc3ccccc3)n2)[C@H](F)[C@@H]1O
[1]
  IC50: > 1000 nM
[2]
  IC50: 517 nM
[3]
  IC50: 3.8 nM
[4]
  IC50: 334 nM

## NS(=O)(=O)OC[C@H]1C[C@@H](Nc2ncncc2C(=O)c2cc(C3OCc4ccc(Cl)cc43)c(Cl)s2)C[C@@H]1O (some centres undefined)
[1]
  IC50: > 1000 nM
[2]
  IC50: 163 nM
[3]
  IC50: 3 nM
[4]
  IC50: > 1000 nM

## NS(=O)(=O)OC[C@H]1C[C@@H](Nc2ncncc2C(=O)c2ccn(Cc3cccc(C(F)(F)F)c3)n2)C[C@@H]1O
[1]
  IC50: > 1000 nM
[2]
  IC50: 39 nM
[3]
  IC50: 1.1 nM
[4]
  IC50: 695 nM

## N#Cc1sc(C(=O)c2cncnc2N[C@@H]2C[C@H](COS(N)(=O)=O)[C@@H](O)C2)cc1Cc1cccc(Cl)c1
[1]
  IC50: > 1000 nM
[2]
  IC50: 6260 nM
[3]
  IC50: 19 nM
[4]
  IC50: > 1000 nM

## NS(=O)(=O)OC[C@H]1C[C@@H](Nc2ncncc2C(=O)c2cnn(Cc3ccccc3)c2)C[C@@H]1O
[1]
  IC50: > 1000 nM
[2]
  IC50: 2940 nM
[3]
  IC50: 6.3 nM
[4]
  IC50: 122 nM

## CN(C)C(c1cccc(Cl)c1)c1csc(C(=O)c2cncnc2N[C@@H]2C[C@H](COS(N)(=O)=O)[C@@H](O)C2)c1 (some centres undefined)
[1]
  IC50: > 1000 nM
[2]
  IC50: 4170 nM
[3]
  IC50: 25 nM
[4]
  IC50: > 1000 nM

## NS(=O)(=O)OC[C@H]1C[C@@H](Nc2ncncc2C(=O)c2ccn(Cc3ccc(Cl)o3)n2)C[C@@H]1O
[1]
  IC50: > 1000 nM
[2]
  IC50: 33 nM
[3]
  IC50: 1.1 nM
[4]
  IC50: 435 nM

## NS(=O)(=O)OC[C@H]1C[C@@H](Nc2ncncc2C(=O)c2ccn(Cc3ccccc3)n2)C(F)(F)[C@@H]1O
[1]
  IC50: > 1000 nM
[2]
  IC50: 249 nM
[3]
  IC50: 3.9 nM
[4]
  IC50: > 1000 nM

## NS(=O)(=O)OC[C@H]1C[C@@H](Nc2ncncc2C(=O)c2cc(C3OCCc4c(Cl)cccc43)cs2)C[C@@H]1O (some centres undefined)
[1]
  IC50: > 1000 nM
[2]
  IC50: 76 nM
[3]
  IC50: 1.7 nM
[4]
  IC50: 265 nM

## C#Cc1cccc(Cn2ccc(C(=O)c3cncnc3N[C@@H]3C[C@H](COS(N)(=O)=O)[C@@H](O)C3)n2)c1
[1]
  IC50: > 1000 nM
[2]
  IC50: 22 nM
[3]
  IC50: 1.1 nM
[4]
  IC50: 304 nM

## NS(=O)(=O)OC[C@H]1C[C@@H](Nc2ncncc2C(=O)c2ccn(Cc3ccc(Cl)cc3)n2)C[C@@H]1O
[1]
  IC50: > 1000 nM
[2]
  IC50: 1880 nM
[3]
  IC50: 5.1 nM
[4]
  IC50: > 1000 nM

## NS(=O)(=O)OC[C@H]1C[C@@H](Nc2ncncc2C(=O)c2ccn(Cc3cccc(OC(F)(F)F)c3)n2)C[C@@H]1O
[1]
  IC50: > 1000 nM
[2]
  IC50: 78 nM
[3]
  IC50: 2.1 nM
[4]
  IC50: > 1000 nM
